{"data": "Published values gathered from unrelated publications", "mode": "agonist", "MC3R": "Melanocortin receptor 3 (MC3R, Homo sapiens, UniProt P41968)", "AVPR2": "Vasopressin V2 receptor (AVPR2, Homo sapiens, UniProt P30518)", "GPR84": "G-protein coupled receptor 84 (GPR84, Homo sapiens, UniProt Q9NQS5)", "DRD2": "D(2) dopamine receptor (DRD2, Homo sapiens, UniProt P14416)", "Peroxisome proliferator-activated receptor alpha": "Peroxisome proliferator-activated receptor alpha (Rattus norvegicus, UniProt P37230)", "Neuromedin-U receptor 2": "Neuromedin-U receptor 2 (Mus musculus, UniProt Q8BZ39)", "note": "Lines come from different studies, so protocols differ."}
{"Compound": "CC(C)=CCNc1ncnc2c1ncn2[C@@H]1O[C@H](CO)[C@@H](O)[C@H]1O", "target": "Adenosine receptor A3 (ADORA3, Homo sapiens, UniProt P0DMS8)", "test": "cAMP", "EC50 [nM]": 2000}
{"Compound": "CCCC[C@H](NC(=O)[C@H](CO)NC(=O)[C@H](Cc1ccc(O)cc1)NC(=O)[C@H](CO)NC(C)=O)C(=O)N[C@@H](CCC(=O)O)C(=O)N[C@@H](Cc1c[nH]cn1)C(=O)N[C@@H](C)C(=O)N[C@@H](CCCNC(=N)N)C(=O)N[C@@H](Cc1c[nH]c2ccccc12)C(=O)NCC(=O)N[C@@H](CCCCN)C(=O)N1CCC[C@H]1C(=O)N[C@H](C(=O)NCC(=O)N[C@@H](CCCCN)C(=O)N[C@@H](CCCCN)C(=O)N[C@@H](CCCNC(=N)N)C(N)=O)C(C)C", "target": "MC3R", "test": "cAMP", "EC50 [nM]": 165}
{"Compound": "NCCCC[C@H](NC(=O)[C@@H]1CCCN1C(=O)[C@@H]1CSSC[C@H](N)C(=O)N[C@@H](Cc2ccc(O)cc2)C(=O)N[C@@H](Cc2ccccc2)C(=O)N[C@@H](CCC(N)=O)C(=O)N[C@@H](CC(N)=O)C(=O)N1)C(=O)NCC(N)=O", "target": "AVPR2", "test": "cAMP, TR-FRET", "EC50 [nM]": 0.024}
{"Compound": "C[C@H](NC(=O)Cc1ccccc1)C(=O)N[C@H](Cc1c[nH]c2ccccc12)C(=O)NCCc1ccccc1", "target": "Bombesin receptor subtype-3 (Brs3, Rattus norvegicus, UniProt Q8K418)", "test": "calcium signal, fluorescence", "EC50 [nM]": 110}
{"Compound": "CCCCCCCCCNc1cc(=O)[nH]c(=O)[nH]1", "target": "GPR84", "test": "cAMP", "EC50 [nM]": 30.2}
{"Compound": "CNc1nc2cc(OCCCCN3CCN(c4cccc5ccc(C)nc45)CC3)ccc2s1", "target": "DRD2", "test": "cAMP, luciferase", "EC50 [nM]": 28}
{"Compound": "O=c1cc(NCCc2cccc(F)c2)[nH]c(=O)[nH]1", "target": "GPR84", "test": "cAMP", "EC50 [nM]": 389}
{"Compound": "FC(F)(F)c1nc2cc(OCCCCN3CCN(c4cccc(Cl)c4Cl)CC3)ccc2s1", "target": "DRD2", "test": "β-arrestin recruitment", "EC50 [nM]": 160}
{"Compound": "O=Nc1c(NCCCc2ccccc2)[nH]c(=O)[nH]c1=O", "target": "GPR84", "test": "cAMP", "EC50 [nM]": 1500}
{"Compound": "Cc1ccc(C)c(OCCCC(C)(C)C(=O)O)c1", "target": "Peroxisome proliferator-activated receptor alpha", "test": "reporter gene, luciferase", "EC50 [nM]": 122000}
{"Compound": "NCCCC[C@H](NC(=O)[C@@H]1CCCN1C(=O)[C@@H]1CSSC[C@H](NC(=O)CNC(=O)CNC(=O)CN)C(=O)N[C@@H](Cc2ccc(O)cc2)C(=O)N[C@@H](Cc2ccccc2)C(=O)N[C@@H](CCC(N)=O)C(=O)N[C@@H](CC(N)=O)C(=O)N1)C(=O)NCC(N)=O", "target": "AVPR2", "test": "cAMP, TR-FRET", "EC50 [nM]": 28}
{"Compound": "CC(C)(Oc1ccc(C(=O)c2ccc(Cl)cc2)cc1)C(=O)O", "target": "Peroxisome proliferator-activated receptor alpha", "test": "reporter gene, luciferase", "EC50 [nM]": 194000}
{"Compound": "CCCCCCCCCCNc1cc(O)nc(O)n1", "target": "GPR84", "test": "cAMP", "EC50 [nM]": 20.9}
{"Compound": "CC(C)C[C@H](NC(=O)[C@H](Cc1ccccc1)NC(=O)[C@@H](N)Cc1ccc(O)cc1)C(=O)N[C@@H](Cc1ccccc1)C(=O)N[C@@H](CCCNC(=N)N)C(=O)N1CCC[C@H]1C(=O)N[C@@H](CCCNC(=N)N)C(=O)N[C@@H](CC(N)=O)C(N)=O", "target": "Neuromedin-U receptor 2", "test": "β-arrestin recruitment", "EC50 [nM]": 8.32}
{"Compound": "CC(=O)N[C@H]1CSSC[C@@H](C(=O)N[C@@H](Cc2c[nH]c3ccccc23)C(N)=O)NC(=O)[C@@H](Cc2ccccc2)NC(=O)[C@H](CCCNC(=N)N)NC1=O", "target": "MC3R", "test": "cAMP", "EC50 [nM]": 2400}
{"Compound": "O=c1[nH]c(NCCc2ccc(Br)cc2)c(Br)c(=O)[nH]1", "target": "GPR84", "test": "cAMP", "EC50 [nM]": 372}
{"Compound": "CC(C)C[C@H](NC(=O)[C@H](Cc1ccccc1)NC(=O)[C@H](Cc1ccc(O)cc1)NC(=O)CNC(=O)[C@H](CCCNC(=N)N)NC(=O)[C@H](CO)NC(=O)[C@H](CCC(N)=O)NC(=O)[C@H](CO)NC(=O)[C@H](C)NC(=O)[C@H](Cc1ccccc1)NC(=O)[C@@H]1CCCN1C(=O)[C@H](CO)NC(=O)[C@H](CCC(N)=O)NC(=O)[C@H](Cc1ccccc1)NC(=O)[C@H](CCC(=O)O)NC(=O)[C@H](CCC(=O)O)NC(=O)[C@H](CC(=O)O)NC(=O)[C@@H](NC(=O)[C@H](CCCNC(=N)N)NC(=O)[C@@H](N)Cc1ccccc1)C(C)C)C(=O)N[C@@H](Cc1ccccc1)C(=O)N[C@@H](CCCNC(=N)N)C(=O)N1CCC[C@H]1C(=O)N[C@@H](CCCNC(=N)N)C(=O)N[C@@H](CC(N)=O)C(N)=O", "target": "Neuromedin-U receptor 2", "test": "β-arrestin recruitment", "EC50 [nM]": 0.331}
